# From ChEMBL document CHEMBL4049453, “Discovery of Mixed Pharmacology Melanocortin-3 Agonists and Melanocortin-4 Receptor Tetrapeptide Antagonist Compounds (TACOs) Based on the Sequence Ac-Xaa1-Arg-(pI)DPhe-Xaa4-NH2” (J Med Chem, 2017)
# Calls of active or inactive are those of the source. The rule behind the calls is not given here. Non-standard residues stand in square brackets, D forms with d. Residues, ends and D or L forms follow the SMILES beside them. Bip = N[C@@H](Cc1ccc(-c2ccccc2)cc1)C(=O)O; dPhe(4-I) = N[C@H](Cc1ccc(I)cc1)C(=O)O; 2Nal = N[C@@H](Cc1ccc2ccccc2c1)C(=O)O
# Assays:
# [1] = target: Melanocortin receptor 3 (Mus musculus) (UniProt P33033); assay: Antagonist activity at mouse MC3R expressed in HEK293 cells assessed as inhibition of NDP-MSH induced-cAMP accumulation up to 10 uM after 2 hrs by alpha screen assay; assay type: functional, cell-based
# Procedure, shortened: (§1)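 mouse MC3R or MC4R in stably transfected HEK293 cells, AlphaScreen cAMP assay (IBMX stimulation buffer, 2 h RT incubation, then 2 h with donor-bead lysis mix). […] Run in triplicate.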
# [2] = target: Melanocyte-stimulating hormone receptor (Mus musculus) (UniProt Q01727); assay: Agonist activity at mouse MC1R expressed in HEK293 cells assessed as induction of cAMP accumulation up to 100 uM after 2 hrs by alpha screen assay relative to NDP-MSH; assay type: functional, cell-based
# Procedure, shortened: (§2)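 HEK293 stably expressing mouse MC1R/MC3R/MC4R/MC5R (pCDNA3). Cells in stimulation buffer (HBSS, 0.5 mM IBMX, 5 mM HEPES, 0.1% BSA, pH 7.4) at 1000 cells/μL with anti-cAMP acceptor beads. Ligand given 10−4 to 10−10 M (or 10−6 to 10−12 M) for 2 h at RT in the dark, then donor beads/biotin-cAMP lysis mix for 2 h. AlphaScreen cAMP read-out, normalized to 10−6 M NDP-MSH as 100%.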
# [3] = target: Melanocortin receptor 5 (Mus musculus) (UniProt P41149); assay: Agonist activity at mouse MC5R expressed in HEK293 cells assessed as induction of cAMP accumulation up to 100 uM after 2 hrs by alpha screen assay relative to NDP-MSH; assay type: functional, cell-based; procedure, shortened: as §2
# [4] = target: Melanocortin receptor 4 (Mus musculus) (UniProt P56450); assay: Antagonist activity at mouse MC4R expressed in HEK293 cells assessed as inhibition of NDP-MSH induced-cAMP accumulation up to 10 uM after 2 hrs by alpha screen assay; assay type: functional, cell-based; procedure, shortened: as §1
# [5] = target: Melanocortin receptor 3 (Mus musculus) (UniProt P33033); assay: Agonist activity at mouse MC3R expressed in HEK293 cells assessed as induction of cAMP accumulation up to 100 uM after 2 hrs by alpha screen assay relative to NDP-MSH; assay type: functional, cell-based; procedure, shortened: as §2
# Melanocortin receptor 4 [6] = target: T1, Melanocortin receptor 4 (Mus musculus, UniProt P56450); assay: Agonist activity at mouse MC4R expressed in HEK293 cells assessed as induction of cAMP accumulation after 2 hrs by alpha screen assay; assay type: cell-based
# Melanocortin receptor 4 [7] = target: T1, Melanocortin receptor 4; assay: Agonist activity at mouse MC4R expressed in HEK293 cells assessed as induction of cAMP accumulation up to 100 uM after 2 hrs by alpha screen assay relative to NDP-MSH; assay type: cell-based; details: read-out: Activity
# Melanocortin receptor 4 [8] = target: T2, Melanocortin receptor 4 (Homo sapiens, UniProt P32245); assay: Agonist activity at human MC4R expressed in CHO cells assessed as induction of cAMP activation after 45 mins relative to alpha MSH; assay type: cell-based; details: 0.75 h
# Melanocortin receptor 4 [9] = target: T2, Melanocortin receptor 4; assay: Agonist activity at human MC4R expressed in CHO cells assessed as induction of cAMP activation after 45 mins; assay type: cell-based; details: 0.75 h
# Melanocortin receptor 4 [10] = target: T2, Melanocortin receptor 4; assay: Antagonist activity at human MC4R expressed in CHO cells assessed as inhibition of aplha MSH-induced cAMP activation after 45 mins; assay type: functional, cell-based
# [11] = target: Melanocortin receptor 3 (Homo sapiens) (UniProt P41968); assay: Binding affinity to human MC3R expressed in CHO cells assessed by radioligand displacement
# [12] = target: Melanocortin receptor 3 (Mus musculus) (UniProt P33033); assay: Agonist activity at mouse MC3R expressed in HEK293 cells assessed as induction of cAMP accumulation at 100 uM after 2 hrs by alpha screen assay relative to NDP-MSH; assay type: functional, cell-based; procedure, shortened: as §2
# Melanocortin receptor 4 [13] = target: T1, Melanocortin receptor 4; assay: Agonist activity at mouse MC4R expressed in HEK293 cells assessed as induction of cAMP accumulation at 100 uM after 2 hrs by alpha screen assay relative to NDP-MSH; assay type: cell-based; procedure, shortened: as §2
# [14] = target: Melanocortin receptor 5 (Mus musculus) (UniProt P41149); assay: Agonist activity at mouse MC5R expressed in HEK293 cells assessed as induction of cAMP accumulation at 100 uM after 2 hrs by alpha screen assay relative to NDP-MSH; assay type: functional, cell-based; procedure, shortened: as §2
# [15] = target: Melanocyte-stimulating hormone receptor (Mus musculus) (UniProt Q01727); assay: Agonist activity at mouse MC1R expressed in HEK293 cells assessed as induction of cAMP accumulation at 100 uM after 2 hrs by alpha screen assay relative to NDP-MSH; assay type: functional, cell-based; procedure, shortened: as §2
# Chain of Melanocortin receptor 4 (Mus musculus) (P56450 whole entry): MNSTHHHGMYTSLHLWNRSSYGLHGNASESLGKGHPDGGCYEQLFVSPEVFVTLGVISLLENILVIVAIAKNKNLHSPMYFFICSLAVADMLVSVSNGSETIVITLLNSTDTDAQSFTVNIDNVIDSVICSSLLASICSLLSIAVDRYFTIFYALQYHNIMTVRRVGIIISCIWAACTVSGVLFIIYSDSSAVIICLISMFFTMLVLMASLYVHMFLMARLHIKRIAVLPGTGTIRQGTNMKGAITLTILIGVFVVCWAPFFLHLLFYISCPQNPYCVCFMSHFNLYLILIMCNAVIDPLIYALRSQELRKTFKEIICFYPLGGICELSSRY
# T1 sequence (P56450 whole entry): as above
# Chain of Melanocortin receptor 3 (Mus musculus) (P33033 whole entry): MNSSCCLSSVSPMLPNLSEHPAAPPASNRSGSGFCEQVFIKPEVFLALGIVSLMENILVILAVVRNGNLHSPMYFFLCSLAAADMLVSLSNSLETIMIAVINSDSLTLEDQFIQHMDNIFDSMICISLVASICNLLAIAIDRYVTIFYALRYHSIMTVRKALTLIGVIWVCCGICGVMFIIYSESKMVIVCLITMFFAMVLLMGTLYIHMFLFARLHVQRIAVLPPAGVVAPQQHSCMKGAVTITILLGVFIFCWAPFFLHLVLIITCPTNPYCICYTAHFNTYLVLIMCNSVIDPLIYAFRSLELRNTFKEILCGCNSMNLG
# T2 sequence (P32245 whole entry): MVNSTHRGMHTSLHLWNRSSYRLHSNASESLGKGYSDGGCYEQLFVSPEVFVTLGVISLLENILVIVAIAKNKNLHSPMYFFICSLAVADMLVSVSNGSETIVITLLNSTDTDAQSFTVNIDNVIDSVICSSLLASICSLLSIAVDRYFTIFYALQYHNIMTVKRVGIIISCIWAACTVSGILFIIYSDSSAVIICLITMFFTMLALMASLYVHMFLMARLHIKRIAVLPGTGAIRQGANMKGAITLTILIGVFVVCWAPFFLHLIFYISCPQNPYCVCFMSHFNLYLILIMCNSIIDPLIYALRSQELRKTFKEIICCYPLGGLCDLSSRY
# Chain of Melanocyte-stimulating hormone receptor (Mus musculus) (Q01727 whole entry, looked up): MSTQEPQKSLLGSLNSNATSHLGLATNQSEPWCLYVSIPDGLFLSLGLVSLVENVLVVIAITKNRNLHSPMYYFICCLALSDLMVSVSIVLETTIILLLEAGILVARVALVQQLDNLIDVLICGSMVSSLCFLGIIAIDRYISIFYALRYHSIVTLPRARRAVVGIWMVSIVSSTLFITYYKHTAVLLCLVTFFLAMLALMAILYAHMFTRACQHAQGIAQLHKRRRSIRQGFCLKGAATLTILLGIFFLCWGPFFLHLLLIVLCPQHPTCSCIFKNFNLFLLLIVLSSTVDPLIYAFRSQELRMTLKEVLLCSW
# Chain of Melanocortin receptor 5 (Mus musculus) (P41149 whole entry): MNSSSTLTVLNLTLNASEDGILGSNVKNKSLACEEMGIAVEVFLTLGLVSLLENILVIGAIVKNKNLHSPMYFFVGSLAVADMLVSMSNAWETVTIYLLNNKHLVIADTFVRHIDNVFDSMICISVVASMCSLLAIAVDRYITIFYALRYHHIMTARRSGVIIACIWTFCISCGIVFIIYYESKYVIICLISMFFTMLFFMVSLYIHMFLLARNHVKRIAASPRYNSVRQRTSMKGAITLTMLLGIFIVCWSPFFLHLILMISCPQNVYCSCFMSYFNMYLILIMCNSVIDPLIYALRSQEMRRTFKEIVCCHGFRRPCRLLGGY
# Chain of Melanocortin receptor 3 (Homo sapiens) (P41968 whole entry): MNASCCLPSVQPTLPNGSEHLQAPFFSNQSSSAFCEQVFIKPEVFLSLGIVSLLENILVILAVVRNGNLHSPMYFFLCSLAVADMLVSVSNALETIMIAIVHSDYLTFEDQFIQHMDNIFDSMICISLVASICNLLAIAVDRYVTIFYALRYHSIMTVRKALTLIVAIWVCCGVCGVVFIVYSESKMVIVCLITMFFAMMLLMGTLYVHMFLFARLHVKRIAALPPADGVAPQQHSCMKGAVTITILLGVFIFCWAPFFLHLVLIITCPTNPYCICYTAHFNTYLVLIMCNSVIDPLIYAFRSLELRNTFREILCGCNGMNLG
compound,measurement,setting,value
CC(=O)N[C@@H](Cc1ccc(-c2ccccc2)cc1)C(=O)N[C@@H](CCCNC(=N)N)C(=O)N[C@H](Cc1ccc(I)cc1)C(=O)N[C@@H](Cc1ccc(-c2ccccc2)cc1)C(N)=O (Ac-[Bip]R[dPhe(4-I)][Bip]-NH2),inhibition,[1],inactive
same,Activity,[2],< 20%
same,Activity,[3],< 20%
same,inhibition,[4],inactive
same,Activity,[5],< 20%
CC(=O)N[C@@H](CCCNC(=N)N)C(=O)N[C@@H](CCCNC(=N)N)C(=O)N[C@H](Cc1ccc(I)cc1)C(=O)N[C@H](Cc1ccc2ccccc2c1)C(N)=O,EC50,Melanocortin receptor 4 [6],> 100000 nM
same,Emax,Melanocortin receptor 4 [7],< 20%
N=C(N)NCCC[C@H](NC(=O)[C@@H](Cc1ccc(I)cc1)NC(=O)[C@@H]1Cc2ccccc2CN1)C(=O)N[C@@H](Cc1c[nH]c2ccccc12)C(N)=O,Emax,Melanocortin receptor 4 [8],> 35%
same,Activity,Melanocortin receptor 4 [9],0.3 nM
same,Ki,Melanocortin receptor 4 [10],0.79 nM
same,Kb,Melanocortin receptor 4 [10]; read-out: pA2 (converted),0.794 nM
same,IC50,[11],75 nM
CC(=O)N[C@@H](Cc1ccc2ccccc2c1)C(=O)N[C@@H](CCCNC(=N)N)C(=O)N[C@H](Cc1ccc(I)cc1)C(=O)N[C@@H](Cc1ccc2ccccc2c1)C(N)=O (Ac-[2Nal]R[dPhe(4-I)][2Nal]-NH2),inhibition,[1],inactive
same,inhibition,[4],inactive
same,Emax,Melanocortin receptor 4 [7],< 20%
same,Activity,[12],39%
CC(=O)N[C@@H](Cc1csc2ccccc12)C(=O)N[C@@H](CCCNC(=N)N)C(=O)N[C@H](Cc1ccc(I)cc1)C(=O)N[C@H](Cc1ccc2ccccc2c1)C(N)=O,inhibition,[1],inactive
same,Activity,Melanocortin receptor 4 [13],38%
same,Activity,[14],41%
same,inhibition,[4],inactive
same,Activity,[12],34%
same,Activity,[15],36%
